# From ChEMBL document CHEMBL3856209, “Novel pyrazolopyridine derivatives as potential angiogenesis inhibitors: Synthesis, biological evaluation and transcriptome-based mechanistic analysis” (Eur J Med Chem, 2016)
# Activity calls are given as the source filed them.
# Assays:
# HUVEC [1] = assay: Effect on MMP1 gene expression in serum-starved HUVEC after 6 hrs by microarray analysis relative to control; format: functional, Homo sapiens
# Method in brief: (§1)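 Serum-starved confluent HUVEC (pooled from 3–5 donors, passage ≤4) were treated with 2 μM compound or vehicle in 2.5% FBS for 6 h or 24 h, and total RNA was isolated. Hybridization was on Illumina Human-HT12. Data were processed with bgAdjust, vst and rsn normalization. Changes versus DMSO were called by moderated paired t-test at p < 0.05 and |log2 fold change| > 0.5.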
# HUVEC [2] = assay: Effect on PNISR gene expression in serum-starved HUVEC after 6 hrs by microarray analysis relative to control; format: functional, Homo sapiens; method in brief: as §1
# HUVEC [3] = assay: Effect on PTTG3P gene expression in serum-starved HUVEC after 24 hrs by microarray analysis relative to control; format: functional, Homo sapiens; method in brief: as §1
# HUVEC [4] = assay: Effect on UBE2C gene expression in serum-starved HUVEC after 6 hrs by microarray analysis relative to control; format: functional, Homo sapiens
# Method in brief: (§2)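 Confluent serum-starved HUVEC (primary, pooled from 3–5 donors, passage ≤4) treated with 2 μM compound or DMSO vehicle in 2.5% FBS for 6 h or 24 h. Total RNA hybridized to Illumina Human-HT12 arrays, background-corrected, vst-transformed and rsn-normalized. Differential expression versus DMSO by moderated paired t-test (p < 0.05, |log2 fold change| > 0.5).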
# HUVEC [5] = assay: Effect on ELMOD1 gene expression in serum-starved HUVEC after 24 hrs by microarray analysis relative to control; format: functional, Homo sapiens
# Method in brief: (§3)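 Confluent, serum-starved HUVEC (pooled from 3–5 donors, passage ≤4) treated with 2 μM compound or vehicle with 2.5% FBS for 6 h or 24 h. Total RNA hybridized to Illumina Human-HT12 arrays. Data were background-corrected, vst-transformed and rsn-normalized. Hits called by moderated paired t-test versus DMSO-treated cells, p < 0.05 and log2 fold change >|0.5|.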
# HUVEC [6] = assay: Effect on CENPA gene expression in serum-starved HUVEC after 6 hrs by microarray analysis relative to control; format: functional, Homo sapiens
# Method in brief: (§4)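 Serum-starved confluent HUVEC treated with 2 μM compound or DMSO in 2.5% FBS for 6 h or 24 h; RNA hybridized to Illumina Human-HT12 arrays. Data background-corrected, vst-transformed and rsn-normalized. Differential probes called by moderated paired t-test (limma) at p < 0.05 and log2 fold change >|0.5| vs DMSO.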
# HUVEC [7] = assay: Effect on CYTL1 gene expression in serum-starved HUVEC after 24 hrs by microarray analysis relative to control; format: functional, Homo sapiens
# Method in brief: (§5)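 Serum-starved confluent HUVEC (primary, pooled from 3–5 donors, passage ≤4) treated with 2 μM test compound or DMSO vehicle (working dilutions ≤0.1% v/v) in presence of 2.5% FBS for 6 h or 24 h; total RNA hybridized to Illumina Human-HT12 arrays; background correction, vst, rsn normalization; moderated paired t-test versus DMSO, thresholds p < 0.05 and log2 fold change >|0.5|.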
# HUVEC [8] = assay: Effect on TP53INP2 gene expression in serum-starved HUVEC after 6 hrs by microarray analysis relative to control; format: functional, Homo sapiens
# HUVEC [9] = assay: Effect on LPIN1 gene expression in serum-starved HUVEC after 6 hrs by microarray analysis relative to control; format: functional, Homo sapiens
# HUVEC [10] = assay: Effect on HLA-DPA1 gene expression in serum-starved HUVEC after 24 hrs by microarray analysis relative to control; format: functional, Homo sapiens; method in brief: as §3
# HUVEC [11] = assay: Effect on BHLHE40 gene expression in serum-starved HUVEC after 24 hrs by microarray analysis relative to control; format: functional, Homo sapiens; method in brief: as §4
# HUVEC [12] = assay: Effect on TM7SF2 gene expression in serum-starved HUVEC after 24 hrs by microarray analysis relative to control; format: functional, Homo sapiens
# HUVEC [13] = assay: Effect on CENPW gene expression in serum-starved HUVEC after 6 hrs by microarray analysis relative to control; format: functional, Homo sapiens; method in brief: as §4
# HUVEC [14] = assay: Effect on HAVCR2 gene expression in serum-starved HUVEC after 24 hrs by microarray analysis relative to control; format: functional, Homo sapiens; method in brief: as §2
# HUVEC [15] = assay: Effect on KRT7 gene expression in serum-starved HUVEC after 6 hrs by microarray analysis relative to control; format: functional, Homo sapiens
# HUVEC [16] = assay: Effect on CDK1 gene expression in serum-starved HUVEC after 24 hrs by microarray analysis relative to control; format: functional, Homo sapiens; method in brief: as §4
# HUVEC [17] = assay: Effect on FTH1P8 gene expression in serum-starved HUVEC after 6 hrs by microarray analysis relative to control; format: functional, Homo sapiens; method in brief: as §3
# HUVEC [18] = assay: Effect on CDC25C gene expression in serum-starved HUVEC after 6 hrs by microarray analysis relative to control; format: functional, Homo sapiens; method in brief: as §2
# HUVEC [19] = assay: Effect on ITGB2 gene expression in serum-starved HUVEC after 6 hrs by microarray analysis relative to control; format: functional, Homo sapiens
# [20] = Downregulation of CDC20 gene expression in serum-starved HUVEC at 2 uM after 24 hrs by qRT-PCR analysis; format: functional, cell-based; conditions: Homo sapiens
# Method in brief: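 Serum-starved confluent HUVEC treated with 2 μM compound or vehicle in 2.5% FBS for 24 h. Total RNA isolated and qRT-PCR run in triplicate (95 °C 5 min; 40 cycles of 95 °C 5 s, 58 °C 20 s, 72 °C 5 s), normalized to RPS18S. Fold change vs control, n = 3.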
# HUVEC [21] = assay: Effect on UHRF1 gene expression in serum-starved HUVEC after 6 hrs by microarray analysis relative to control; format: functional, Homo sapiens
# HUVEC [22] = assay: Effect on CENPF gene expression in serum-starved HUVEC after 24 hrs by microarray analysis relative to control; format: functional, Homo sapiens; method in brief: as §5
# HUVEC [23] = assay: Effect on MSMO1 gene expression in serum-starved HUVEC after 6 hrs by microarray analysis relative to control; format: functional, Homo sapiens; method in brief: as §1
# HUVEC [24] = assay: Effect on MYO10 gene expression in serum-starved HUVEC after 24 hrs by microarray analysis relative to control; format: functional, Homo sapiens; method in brief: as §1
# HUVEC [25] = assay: Effect on MYO10 gene expression in serum-starved HUVEC after 6 hrs by microarray analysis relative to control; format: functional, Homo sapiens
# HUVEC [26] = assay: Effect on CCL5 gene expression in serum-starved HUVEC after 6 hrs by microarray analysis relative to control; format: functional, Homo sapiens; method in brief: as §4
# HUVEC [27] = assay: Effect on IL1RL1 gene expression in serum-starved HUVEC after 24 hrs by microarray analysis relative to control; format: functional, Homo sapiens
# HUVEC [28] = assay: Effect on ANKRD1 gene expression in serum-starved HUVEC after 6 hrs by microarray analysis relative to control; format: functional, Homo sapiens; method in brief: as §2
# HUVEC [29] = assay: Effect on ANTXR1 gene expression in serum-starved HUVEC after 6 hrs by microarray analysis relative to control; format: functional, Homo sapiens; method in brief: as §4
# HUVEC [30] = assay: Effect on RACGAP1 gene expression in serum-starved HUVEC after 6 hrs by microarray analysis relative to control; format: functional, Homo sapiens
# HUVEC [31] = assay: Effect on EGR1 gene expression in serum-starved HUVEC after 24 hrs by microarray analysis relative to control; format: functional, Homo sapiens; method in brief: as §3
# HUVEC [32] = assay: Effect on FEN1 gene expression in serum-starved HUVEC after 24 hrs by microarray analysis relative to control; format: functional, Homo sapiens; method in brief: as §2
# HUVEC [33] = assay: Effect on MTSS1 gene expression in serum-starved HUVEC after 6 hrs by microarray analysis relative to control; format: functional, Homo sapiens
# HUVEC [34] = assay: Effect on COL8A1 gene expression in serum-starved HUVEC after 6 hrs by microarray analysis relative to control; format: functional, Homo sapiens; method in brief: as §3
# HUVEC [35] = assay: Effect on CYTL1 gene expression in serum-starved HUVEC after 6 hrs by microarray analysis relative to control; format: functional, Homo sapiens; method in brief: as §2
smiles,measurement,setting,value
COc1ccc(Cn2nc(-c3ccccc3)c3cc(Nc4ccc(N5CCN(C)CC5)cc4)nc(N4CCNCC4)c32)cc1,log2FC,HUVEC [1],-0.1422
COc1ccc(Cn2nc(-c3ccccc3)c3cc(Cl)nc(N4CCNCC4)c32)cc1,log2FC,HUVEC [2],0.5127
same,log2FC,HUVEC [3],-0.5735
same,log2FC,HUVEC [4],-0.1374
same,log2FC,HUVEC [5],-0.514
same,fold change (FC),HUVEC [6],0.0058
COc1ccc(Cn2nc(-c3ccccc3)c3cc(Nc4ccc(N5CCN(C)CC5)cc4)nc(N4CCN(C)CC4)c32)cc1,fold change (FC),HUVEC [7],0.5166
same,log2FC,HUVEC [8],0.0911
same,fold change (FC),HUVEC [9],0.2925
same,log2FC,HUVEC [10],-0.863
same,log2FC,HUVEC [11],0.6018
same,log2FC,HUVEC [12],1.5761
same,log2FC,HUVEC [13],-0.2667
same,fold change (FC),HUVEC [14],-0.7422
same,fold change (FC),HUVEC [15],0.2295
same,log2FC,HUVEC [16],-0.5092
same,fold change (FC),HUVEC [17],0.2063
same,log2FC,HUVEC [3],-0.5177
same,fold change (FC),HUVEC [18],-0.0013
same,fold change (FC),HUVEC [19],1.3289
same,Activity,[20],Active
same,fold change (FC),HUVEC [21],0.012
same,log2FC,HUVEC [4],-0.2671
same,fold change (FC),HUVEC [22],-0.7151
same,fold change (FC),HUVEC [23],0.7741
same,log2FC,HUVEC [24],0.507
same,fold change (FC),HUVEC [25],-0.0407
same,fold change (FC),HUVEC [26],0.2358
same,fold change (FC),HUVEC [27],-0.5903
same,fold change (FC),HUVEC [28],-0.5735
same,fold change (FC),HUVEC [29],0.1452
same,log2FC,HUVEC [30],-0.171
same,log2FC,HUVEC [31],0.5707
same,fold change (FC),HUVEC [32],-0.6
same,fold change (FC),HUVEC [33],0.2099
same,fold change (FC),HUVEC [34],0.2137
same,fold change (FC),HUVEC [35],0.0261
